Measurements pooled from the literature.
Protocols differ between the studies behind these lines.
Target: Ephrin type-B receptor 2 (EPHB2, Homo sapiens, UniProt P29323)
Residues used in one study (P29323 19-1055): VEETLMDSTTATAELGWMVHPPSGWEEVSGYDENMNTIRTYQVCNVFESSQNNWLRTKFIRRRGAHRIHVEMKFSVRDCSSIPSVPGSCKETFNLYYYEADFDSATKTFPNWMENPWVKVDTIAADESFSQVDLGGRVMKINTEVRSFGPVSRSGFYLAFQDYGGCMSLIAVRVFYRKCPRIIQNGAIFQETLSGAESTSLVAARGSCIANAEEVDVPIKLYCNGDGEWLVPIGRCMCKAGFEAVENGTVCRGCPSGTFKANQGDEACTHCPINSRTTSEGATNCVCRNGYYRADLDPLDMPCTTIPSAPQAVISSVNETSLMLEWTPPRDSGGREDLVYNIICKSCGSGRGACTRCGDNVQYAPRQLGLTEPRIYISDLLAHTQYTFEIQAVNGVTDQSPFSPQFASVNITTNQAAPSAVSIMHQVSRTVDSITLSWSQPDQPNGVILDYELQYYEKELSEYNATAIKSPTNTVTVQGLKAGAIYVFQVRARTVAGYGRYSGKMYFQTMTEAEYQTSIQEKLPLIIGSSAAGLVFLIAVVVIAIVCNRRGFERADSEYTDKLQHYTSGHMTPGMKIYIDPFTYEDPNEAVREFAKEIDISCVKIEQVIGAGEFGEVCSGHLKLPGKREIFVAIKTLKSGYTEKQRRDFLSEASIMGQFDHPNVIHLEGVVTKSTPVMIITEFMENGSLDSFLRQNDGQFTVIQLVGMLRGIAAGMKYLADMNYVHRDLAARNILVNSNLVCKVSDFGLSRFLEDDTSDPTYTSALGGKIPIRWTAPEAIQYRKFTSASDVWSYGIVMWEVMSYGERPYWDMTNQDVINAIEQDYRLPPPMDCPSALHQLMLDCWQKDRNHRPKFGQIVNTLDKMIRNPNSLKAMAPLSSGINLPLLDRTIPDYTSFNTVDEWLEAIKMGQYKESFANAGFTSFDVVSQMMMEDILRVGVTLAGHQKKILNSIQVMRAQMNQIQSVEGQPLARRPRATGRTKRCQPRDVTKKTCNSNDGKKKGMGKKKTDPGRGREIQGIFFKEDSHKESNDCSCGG

COc1ncccc1-c1cnn2ccc(N3CCN(C(=O)OC(C)C)CC3)nc12
remaining binding (binding; competition with immobilised ligand; 1 µM): 77%

N#CC1(c2ccccn2)CCN(Cc2cc(C(=O)O)c(=O)n3ccccc23)CC1
remaining binding (cell-free assay; competition with immobilised ligand; 1 µM): 100%

COc1cc(Nc2ncc(F)c(Nc3ccc4c(n3)NC(=O)C(C)(C)O4)n2)cc(OC)c1OC
inhibition (binding; competition with immobilised ligand; 10 µM): 50%

CC(C)(C)c1cc(C=C(C#N)C#N)cc(Br)c1O
remaining activity (enzyme activity; inhibitor; 0.5 µM): 100%

Cn1cncc1[C@@](O)(COc1ccc(C#N)cc1-c1ccc(OC(F)(F)F)cc1)c1ccc(C#N)cc1
remaining binding (cell-free assay; competition with immobilised ligand; 1 µM): 100%

Cn1cc(-c2cc(F)cc(N3CCn4c(cc5c4CCCC5)C3=O)c2CO)cc(Nc2ccc(N3CCN(C4COC4)CC3)cn2)c1=O
inhibition (enzyme activity; inhibitor; 0.1 µM): 14%

Cc1nn(C)cc1-c1nc2c(N3CCN(Cc4ccc(Cl)cc4)CC3)c(Cl)cnc2[nH]1
remaining binding (binding; competition with immobilised ligand; 1 µM): 100%

O=c1[nH]c2ccccc2n1C1CCN(Cc2ccc(-c3[nH]c4cc5ncnc5cc4nc3-c3ccccc3)cc2)CC1
remaining signal (cell-free assay; 0.5 µM): 108%

Cn1cc(-c2cccc(N3CCc4c(sc5c4CC(C)(C)C5)C3=O)c2CO)cc(Nc2ccncn2)c1=O
inhibition (enzyme activity; inhibitor; 1 µM): 1%
